Source: PubChem (several laboratories)
TMEM16A inh = inhibitors of mouse TMEM16A calcium-activated chloride channel | Q8BHY3 | HEK293 TMEM16A/YFP iodide influx fluorescence, ionomycin | normalized B-score (activity score, 25-100; higher = stronger inhibition) at 10 µM | 310,000 tested, 1.2% active | AID 588511;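 active = ratio plate-corrected score three or more library SD toward inhibition, starting fluorescence score within five deviations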;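 note: score derived from kinetic fluorescence span divided by baseline fluorescence per well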
Target sequence (Q8BHY3 whole entry, looked up): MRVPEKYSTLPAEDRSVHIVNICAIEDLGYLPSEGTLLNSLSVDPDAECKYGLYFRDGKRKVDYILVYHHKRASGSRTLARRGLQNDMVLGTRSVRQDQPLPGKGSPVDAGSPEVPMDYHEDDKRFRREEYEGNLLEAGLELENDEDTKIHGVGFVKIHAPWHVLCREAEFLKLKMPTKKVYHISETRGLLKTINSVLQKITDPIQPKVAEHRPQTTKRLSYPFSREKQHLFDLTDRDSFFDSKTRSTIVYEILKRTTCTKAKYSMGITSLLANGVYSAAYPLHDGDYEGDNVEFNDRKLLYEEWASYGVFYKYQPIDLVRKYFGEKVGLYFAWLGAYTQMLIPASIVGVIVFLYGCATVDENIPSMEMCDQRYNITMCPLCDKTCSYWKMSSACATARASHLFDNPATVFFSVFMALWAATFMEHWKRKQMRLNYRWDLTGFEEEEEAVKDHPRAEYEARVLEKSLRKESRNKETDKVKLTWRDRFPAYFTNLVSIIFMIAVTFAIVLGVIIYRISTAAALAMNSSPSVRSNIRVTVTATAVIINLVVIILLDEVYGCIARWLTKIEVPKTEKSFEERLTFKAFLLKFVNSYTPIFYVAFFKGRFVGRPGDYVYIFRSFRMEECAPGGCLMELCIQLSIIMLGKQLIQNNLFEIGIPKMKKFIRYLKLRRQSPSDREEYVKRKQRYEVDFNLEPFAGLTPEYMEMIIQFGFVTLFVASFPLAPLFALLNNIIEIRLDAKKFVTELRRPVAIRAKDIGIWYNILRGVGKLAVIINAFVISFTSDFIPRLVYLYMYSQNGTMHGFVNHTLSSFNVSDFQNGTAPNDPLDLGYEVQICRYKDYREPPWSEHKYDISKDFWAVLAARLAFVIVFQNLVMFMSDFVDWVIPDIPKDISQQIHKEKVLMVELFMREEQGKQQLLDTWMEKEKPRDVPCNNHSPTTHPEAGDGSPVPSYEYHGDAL
CRFR2-BP antag = CRF-BP/CRF-R2 complex antagonism; 350,000 tested, 0.59% active; AID 588475; HEK293 CRF-R2/CRF-BP, CRF-induced calcium fluorescence; inhibition, % at 11.8 µM;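 active = inhibition of the ligand-induced calcium signal above about 50% at the single tested concentration, limit read from the data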
CRFR2-BP ag = agonists of human CRF-binding protein/CRF-R2 receptor complex; HEK293 CRF-R2/CRF-BP, calcium dye fluorescence (FLIPR); percent of saturating CRF peptide response; activation, % at 13.2 µM; 350,000 tested, 0.46% active; AID 588473;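 active = activation of at least 50%, plus an integration ratio under a set limit after plate pattern correction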;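 note: plate controls were neutral control wells without compound for no effect and CRF at EC100 for full effect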
TAAR1 antag = human TAAR1 antagonism | CHO RD-HGA16 TAAR1, Fluo-8 calcium fluorescence, antagonist | AID 624466 | inhibition, % at 3 µM | 360,000 tested, 1.5% active;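 active = inhibition above a per-plate cutoff, the mean inhibition of test compounds on that plate plus 3 SD, cut at about 49% in these data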;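 note: 0% = DMSO plus EC80 beta-PEA response and 100% = DMSO alone without agonist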
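Test system – hTAAR1-expressing CHO RD-HGA16 cells, Gα16-coupled · Also added – β-PEA at EC80 concentration, post-compound challenge · Compound – 3 µM, single point · Incubation – dye loading 75 min at 37 °C, then 30 min room temperature · Measured by – Fluo-8 intracellular calcium dye fluorescence, real-time kinetic reads · Benchmarks – vehicle and agonist controls · Replicates – singlicate, one well per test compound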
TAAR1 agonist = human TAAR1 agonism. activation, % at 3 µM. CHO RD-HGA16 TAAR1, Fluo-8 calcium fluorescence; vehicle wells 0%, saturating PEA agonist 100%. 360,000 tested, 0.99% active;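 active = activation above the mean activation of all test compounds in the run plus 3 SD, cut at about 38% in these data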
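Benchmarks: low control DMSO, high control PEA (EC100); System: CHO RD-HGA16 cells carrying human TAAR1 plus Gα16; Detection: Fluo-8 fluorescence, 5 s baseline then 140 s kinetic read; Schedule: 17-24 h plating, Fluo-8 75 min 37 °C, 30 min RT; Read-out basis: % activation from peak over basal fluorescence ratio, DMSO-to-PEA scaled.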
ANO1 activ = activators or potentiators of mouse TMEM16A chloride channel. HEK293 TMEM16A/YFP-H148Q/I152L, iodide quench fluorescence; active compounds read low. Q8BHY3. B-score at 10 µM. AID 623877. 340,000 tested, 0.3% active;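 active = fluorescence-ratio B-score plate-corrected deviation score at least 3 library SD below zero, with starting fluorescence score within 5 deviations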;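 note: channel opened by trigger with iodide after compound preincubation; score built on the fluorescence ratio of max minus min over baseline; more negative score means more quench and so TMEM16A activation or potentiation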
nonsel antag count = nonselective antagonist in TAAR1 antagonist counter-screen | shares compounds with TAAR1 antag | counterscreen cell line, calcium fluorescence, antagonist mode | inhibition, % at 3 µM | 2,400 tested, 77% active | AID 651780; in the data active = inhibition above about 22%;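 note: CHO-Ga16 host cells stimulated with ATP at an EC80 level; 0% = agonist EC80 plus vehicle and 100% = vehicle without agonist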
TAAR1 antag conf = confirmation of human TAAR1 antagonists; shares compounds with TAAR1 antag; TAAR1-expressing cells, fluorescence antagonist read-out; inhibition, % at 3 µM; 2,400 tested, 40% active; in the data active = inhibition above about 49%;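 note: CHO-Ga16 host cells challenged with agonist PEA near its EC80; 0% = agonist at EC80 plus vehicle and 100% = vehicle with no agonist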
Ga16 ag counter = nonselective Ga16 agonist in TAAR1 antagonist counter-screen | shares compounds with TAAR1 antag | Ga16-expressing cells, calcium fluorescence, agonist counterscreen | activation, % at 3 µM | 2,400 tested, 18% active; in the data active = activation above about 12%;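 note: 0% = vehicle wells and 100% = saturating stimulus response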
TAAR1 ag counter = counter-screen for human TAAR1 antagonists: TAAR1 agonists | shares compounds with TAAR1 antag | hTAAR1 cell line, fluorescence activation, agonist mode | activation, % at 3 µM | 2,400 tested, 2% active | AID 651955; in the data active = activation above about 37%;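 note: CHO cells stably expressing TAAR1 with calcium dye readout; 0% = DMSO vehicle and 100% = full agonist response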
* marks the source's active call; other numbers are inactive results; i = inactive; nt = no result given. Compounds with a hit are over-represented: about 3.9% of the library has one in this group of screens.

SMILES | TMEM16A inh | CRFR2-BP antag | CRFR2-BP ag | TAAR1 antag | TAAR1 agonist | ANO1 activ | nonsel antag count | TAAR1 antag conf | Ga16 ag counter | TAAR1 ag counter
Cc1nn(-c2ccccc2)c(N2CCCC2)c1/C=N/n1cnc2scc(-c3ccccc3)c2c1=O | i | 6 | -1 | 54* | 5 | i | 28* | 39 | 3 | 2
CN(C)CCNC(=O)c1sc2nc(-c3ccccc3)cc(C(F)(F)F)c2c1N | i | -32 | 24 | 4 | 6 | i | nt | nt | nt | nt
Nc1c(C(=O)OCC2CCCO2)c2nc3ccccc3nc2n1-c1ccc2c(c1)OCCO2 (stereo unspecified) | i | 7 | -1 | 52* | 8 | nt | 30* | 39 | 7 | 8
CN(C)c1cccc(C(=O)N2CCCC(CCC(=O)NCc3ccccc3F)C2)c1 (stereo unspecified) | i | -3 | 0 | -40 | 2 | i | nt | nt | nt | nt
CC(=NO)C1CCC2C3CCC4CC(=NO)CCC4(C)C3C(C)(O)CC12C (stereo unspecified) | nt | -2 | -4 | 77* | 15 | i | 29* | 52* | 17* | 18
COc1ccc(N2CCN(CC(=O)Nc3ccccc3C(=O)NCc3ccccc3)CC2)cc1 | nt | -2 | -1 | 70* | 19 | i | 22* | 52* | 10 | 25
Cc1ccc(-n2c(C)cc(/C=N/Nc3ccc([N+](=O)[O-])cn3)c2C)cc1 | i | -20 | 2 | nt | nt | i | 4 | nt | 0 | nt
Cc1ccc2c(c1)C(=O)C(=O)N2Cc1ccc(Cl)cc1 | nt | -21 | 2 | 55* | 9 | i | 21 | 28 | 4 | -1
Cc1ccc(N2C(=O)c3ccccc3NC2(C(=O)O)c2ccccc2)cc1Cl (stereo unspecified) | i | -3 | 6 | -19 | 1 | i | nt | nt | nt | nt
CCc1ccc(N/C(SCc2cccc(F)c2)=C(/C#N)C(=O)NCc2ccco2)cc1 | i | 17 | 0 | 50* | 11 | i | 0 | 15 | 2 | 4
O=C(Nc1ccc(CN2CCOCC2)cc1)c1cccc(-c2cc3ccccc3oc2=O)c1 | i | -33 | 1 | 64* | 15 | i | 27* | 47 | 9 | 6
Nc1nc2c(ncn2[C@@H]2O[C@H](CNC(=O)[C@H](N)Cc3cncn3COCc3ccccc3)[C@@H](O)[C@H]2O)c(=O)[nH]1 | nt | nt | nt | 4 | 0 | nt | nt | nt | nt | nt
O=C(NCc1ccccc1)C(c1ccc(F)cc1)N(Cc1cccs1)C(=O)c1cnccn1 (stereo unspecified) | i | 6 | -1 | 52* | 16 | i | 31* | 48 | 7 | 9
COC(=O)[C@]12CCCCC=C1N(Cc1cccc3ccccc13)C(=O)[C@H](CC(=O)N1CCCCC1)C2 | nt | nt | nt | 62* | 8 | nt | 22* | 42 | 7 | 10
C=C(C)C(=O)OCC(O)COc1ccc(C(C)(C)c2ccc(OCC(O)COC(=O)C(=C)C)cc2)cc1 (stereo unspecified) | 100* | -43 | 6 | 92* | 15 | i | 55* | 70* | 19* | 27
COc1ccc([C@H]2C[C@H](O)[C@@H](n3cc(C4CC4)nn3)CN2C(=O)c2cccs2)cc1 | nt | 5 | 0 | -15 | 5 | nt | nt | nt | nt | nt
Cc1ccccc1-c1nc(C(=O)NCC2CCCO2)cc2c1[nH]c1ccccc12 (stereo unspecified) | i | -23 | -2 | 55* | 0 | i | 28* | 37 | 5 | 0
COc1ccc(CCNC(=O)C(CCC(N)=O)NS(=O)(=O)c2ccc(Cl)cc2)cc1OC (stereo unspecified) | i | 6 | 1 | -4 | 1 | i | nt | nt | nt | nt
Cn1c(CSCc2ccccc2)nnc1SCC(=O)Nc1nccs1 | i | 13 | -1 | 11 | 8 | i | nt | nt | nt | nt
O=C1NC(=Nc2ccccc2)S/C1=C\c1cccn1-c1ccccc1 | i | -15 | 0 | 73* | 4 | i | 32* | 43 | 3 | 2
COc1ccc(NC(=S)NC(NC(=O)c2ccccc2Cl)C(Cl)(Cl)Cl)c([N+](=O)[O-])c1 (stereo unspecified) | i | -39 | 0 | -20 | 5 | i | nt | nt | nt | nt
Cc1cc(C)cc(N(CC(=O)NC2CCCC2)C(=O)CCC(=O)Nc2cc(C)ccn2)c1 | i | -2 | 0 | 8 | 0 | i | nt | nt | nt | nt
O=C(Nc1nc(-c2nc3ccccc3s2)cs1)C1COc2ccccc2O1 (stereo unspecified) | i | -4 | -1 | 60* | 0 | i | 26* | 33 | 8 | 8
CC(C)C(=O)Nc1nc(-c2ccc([N+](=O)[O-])cc2)cs1 | i | 29 | 0 | 16 | 9 | i | nt | nt | nt | nt
Cc1ccc(Nc2nc(-c3cccnc3)nc3ccccc23)cc1 | i | -2 | 1 | 56* | -1 | i | 17 | 27 | 3 | -1
SMILES | TMEM16A inh | CRFR2-BP antag | CRFR2-BP ag | TAAR1 antag | TAAR1 agonist | ANO1 activ | nonsel antag count | TAAR1 antag conf | Ga16 ag counter | TAAR1 ag counter
COc1ccc(C(=O)/C=C/c2ccc(OCc3ccccc3)cc2)cc1CSCC(=O)O | i | -5 | -1 | 62* | 13 | i | 38* | 54* | 10 | 10
COc1cccc(C(=O)N(Cc2ccc(N(C)C)cc2)C2CCS(=O)(=O)C2)c1 (stereo unspecified) | i | -7 | 1 | 106* | -2 | i | 4 | -4 | 5 | 4
CCOC(=O)C1=C(C)OC(=Cc2ccccc2)C1=O | nt | 1 | -2 | 2 | 0 | nt | nt | nt | nt | nt
O=C1c2ccccc2C(=O)N1Nc1ccccc1 | i | -7 | 2 | -3 | 11 | i | nt | nt | nt | nt
COc1ccc(N2CCN(C(=O)COC(=O)CCOc3cc(C)ccc3C)CC2)cc1 | i | 4 | 0 | 51* | 10 | i | 40* | 52* | 12* | 7
CCCn1c(CC)nc([N+](=O)[O-])c1Sc1ccc(C)cc1 | i | -15 | 4 | -8 | 13 | i | nt | nt | nt | nt
COc1ccc(CNc2ncnc3c2[nH]c2ccccc23)cc1 | i | -6 | 15 | 40 | 34 | i | nt | nt | nt | nt
